Assay results as given in ChEMBL document CHEMBL1154819, “Synthesis and antiviral activity of boranophosphonate isosteres of AZT and d4T monophosphates” (Eur J Med Chem, 2010).
Calls of active or inactive are those of the source. The rule behind the calls is not given here.

Key:
[1] = test system: Human immunodeficiency virus 2; test: Antiviral activity against HIV2 ROD infected in human CEM cells at 400 uM after 4 to 5 days; assay type: functional, organism-based; settings: ISOLATE ROD, CCRF-CEM
Summary of the method: (§1)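 CEM cells (4.5×10^5/ml) were infected at 100 CCID50 per ml, mixed 1:1 with compound dilutions and incubated at 37 °C. Giant-cell formation was scored microscopically after 4–5 days. EC50 is the concentration preventing syncytium formation by 50%.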

Punta Toro virus = test: Antiviral activity against Punta Toro virus infected in african green monkey Vero cells assessed as inhibition of virus-induced cytopathic effect up to 200 uM after 3 days; assay type: functional, organism-based
Summary of the method: (§2)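 Confluent cell monolayers in MEM with 10% FCS, 2 mM L-glutamine and 0.075% bicarbonate were inoculated with 100 times the 50% cell culture infective dose. Compounds were added after 1–2 h of virus adsorption. Cytopathic effect was scored microscopically at about 3 days as a percentage of untreated controls, and EC50 was read from graphical plots.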

Human alphaherpesvirus 1 = test: Antiviral activity against HSV1 infected in human HEL cells assessed as inhibition of virus-induced cytopathic effect up to 200 uM after 3 days; assay type: functional, organism-based; summary of the method: as §2
[2] = test system: Human immunodeficiency virus 1; test: Antiviral activity against HIV1 3B infected in human CEM cells at 400 uM after 4 to 5 days; assay type: functional, organism-based; settings: CCRF-CEM; summary of the method: as §1
[3] = Chemical stability in PBS of pH 11.5 by HPLC; assay type: physicochemical; settings: buffer
Summary of the method: (§3)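 Compound at an initial 0.1 mM was incubated at 37 °C in buffer at pH 1.2, 7.3 or 11.5. Timed aliquots were frozen at −80 °C and analysed directly by on-line precolumn-cleaning C18 HPLC (0.05 M TEAB to TEAB/CH3CN gradient). Half-lives of decomposition were calculated.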

[4] = Chemical stability in PBS of pH 7.3 by HPLC; assay type: physicochemical; settings: buffer; summary of the method: as §3
[5] = Chemical stability in PBS of pH 1.2 by HPLC; assay type: physicochemical; settings: buffer; summary of the method: as §3
[6] = Chemical stability in culture media by HPLC; assay type: physicochemical
Summary of the method: (§4)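 Compound at an initial 0.1 mM was incubated at 37 °C in RPMI 1640 containing 10% heat-inactivated fetal calf serum. Aliquots were frozen at −80 °C and analysed by on-line precolumn-cleaning reversed-phase C18 HPLC with a TEAB/acetonitrile gradient. Decomposition half-lives were calculated.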

[7] = Cytotoxicity against human HuH5.2 cells up to 200 uM after 3 days by MTS assay; assay type: cell-based; settings: huh-5-2, 72 h
Summary of the method: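 Parallel Huh-5-2 cultures were seeded at 7000 cells/well and treated like the replicon assay without luciferase reagents. Proliferation was measured 3 days after compound addition by MTS bioreduction to formazan, read in a plate reader.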

[8] = test system: Mammalian orthoreovirus 1; test: Antiviral activity against Reovirus 1 infected in african green monkey Vero cells assessed as inhibition of virus-induced cytopathic effect up to 200 uM after 3 days; assay type: functional, organism-based; summary of the method: as §2
Vaccinia virus = test: Antiviral activity against Vaccinia virus infected in human HEL cells assessed as inhibition of virus-induced cytopathic effect up to 200 uM after 3 days; assay type: functional, organism-based; settings: Orthopoxvirus vaccinia
Coxsackievirus B4 = test: Antiviral activity against Coxsackievirus B4 virus infected in human HeLa cells assessed as inhibition of virus-induced cytopathic effect up to 200 uM after 3 days; assay type: functional, organism-based; summary of the method: as §2
[9] = test system: Vesicular stomatitis virus; test: Antiviral activity against VSV infected in human HEL cells assessed as inhibition of virus-induced cytopathic effect up to 200 uM after 3 days; assay type: functional, organism-based
Sindbis virus = test: Antiviral activity against […] virus infected in african green monkey Vero cells assessed as inhibition of virus-induced cytopathic effect up to 200 uM after 3 days; assay type: functional, organism-based; summary of the method: as §2
CCRF-CEM [10] = test: Cytotoxicity against human CEM cells at 400 uM after 3 days by MTS assay; assay type: cell-based; settings: 72 h
Human respirovirus 3 = test: Antiviral activity against Parainfluenza virus 3 infected in african green monkey Vero cells assessed as inhibition of virus-induced cytopathic effect up to 200 uM after 3 days; assay type: functional, organism-based; summary of the method: as §2
Vero = test: Cytotoxicity against african green monkey Vero cells up to 200 uM after 3 days by MTS assay; assay type: cell-based; settings: chlorocebus sabaeus, 72 h
HeLa = test: Cytotoxicity against human HeLa cells up to 200 uM after 3 days by MTS assay; assay type: cell-based; settings: 72 h
Human alphaherpesvirus 2 = test: Antiviral activity against HSV2 infected in human HEL cells assessed as inhibition of virus-induced cytopathic effect up to 200 uM after 3 days; assay type: functional, organism-based; summary of the method: as §2
Hepatitis C virus = test: Antiviral activity against HCV 1b infected in Huh-5-2 cells assessed as inhibition of subgenomic replication; assay type: functional, organism-based; settings: Hepacivirus hominis, genotype 1b
Summary of the method: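 Huh-5-2 cells carry an HCV genotype 1b subgenomic replicon (I389luc-ubi-neo/NS3-3'/5.1) with a firefly luciferase fusion. They were seeded at 7000 cells/well without G418 and allowed to adhere for 24 h. Five 5-fold dilutions starting at 100 µM were then added for 72 h at 37 °C. Luciferase signal was expressed as % of untreated cultures to give EC50. Interferon alfa 2a (500 IU) served as positive control.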

[11] = Cytotoxicity against human MAGI-CCR5 cells at 400 uM; assay type: cell-based; settings: magi-ccr5, 400 µM
Summary of the method: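 MAGI-CCR5 cells were exposed to 0–400 µM compound. CC50 is the concentration inhibiting cell proliferation by 50%.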

CCRF-CEM [12] = test: Stability in human CEM cells by HPLC; assay type: ADME, cell-based
Summary of the method: (§5)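 CEM-SS cells were washed in PBS, resuspended at 30×10^6 cells/mL in 10 mM Tris–HCl, 140 mM KCl (pH 7.4), sonicated and clarified at 10,000 g. Compound (0.1 mM initial) was incubated in the extract at 37 °C. Aliquots were frozen at −80 °C and analysed by on-line cleaning C18 HPLC to derive half-life.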

HEL = test: Cytotoxicity against human HEL cells up to 200 uM after 3 days by MTS assay; assay type: cell-based; settings: 72 h
[13] = test system: Respiratory syncytial virus; test: Antiviral activity against RSV infected in human HeLa cells assessed as inhibition of virus-induced cytopathic effect up to 200 uM after 3 days; assay type: functional, organism-based; summary of the method: as §2
[14] = test system: Human immunodeficiency virus 1; test: Antiviral activity against HIV1 NL4-3 infected in MAGI-CCR5 cells at 400 uM after 2 days; assay type: functional, organism-based
Summary of the method: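 HIV-1 NL4.3 stock came from 293T cells transfected with the molecular clone and was titred by p24. MAGI-CCR5 cells (10^4 cells, integrated HIV promoter–LacZ reporter, in DMEM with 10% FBS) were pretreated for 4 h with 0–400 µM compound. They were then spinoculated with 100 ng CAp24 and grown with compound. After 2 days, cells were stained for β-galactosidase and blue cells counted; EC50 is a 50% drop in blue cells.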

[15] = Stability in human CEM cells assessed as half life of degradation by HPLC; assay type: ADME, cell-based; settings: CEM (CCRF-CEM) cells; summary of the method: as §5
[16] = Chemical stability assessed as half life of degradation in culture media by HPLC; assay type: physicochemical; summary of the method: as §4
[17] = Chemical stability assessed as half life of degradation in PBS of pH 11.5 by HPLC; assay type: physicochemical
Summary of the method: (§6)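 Compound at 0.1 mM initial concentration in buffer, incubated at 37 °C. Aliquots were taken at set times, frozen at −80 °C, then analysed by on-line cleaning-precolumn reversed-phase HPLC (C18, TEAB/acetonitrile gradient). Decomposition half-life was calculated, with products identified by co-injection with authentic samples.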

[18] = Chemical stability assessed as half life of degradation in PBS of pH 1.2 by HPLC; assay type: physicochemical; summary of the method: as §6
[19] = Chemical stability assessed as half life of degradation in PBS of pH 7.3 by HPLC; assay type: physicochemical; summary of the method: as §6

SMILES | Activity [1] | Activity (Punta Toro virus) | Activity (Human alphaherpesvirus 1) | Activity [2] | Activity [7] | Activity [8] | Activity (Vaccinia virus) | Activity (Coxsackievirus B4) | Activity [9] | Activity (Sindbis virus) | Activity (CCRF-CEM [10]) | Activity (Human respirovirus 3) | Activity (Vero) | Activity (HeLa) | Activity (Human alphaherpesvirus 2) | Activity (Hepatitis C virus) | Activity [11] | Activity (HEL) | Activity [13] | Activity [14] | also measured
Cc1cn([C@H]2C[C@H](N=[N+]=[N-])[C@@H](CC[PH](=O)O)O2)c(=O)[nH]c1=O | inactive | inactive | inactive | inactive | Non-toxic | inactive | inactive | inactive | inactive | inactive | Non-toxic | inactive | Non-toxic | Non-toxic | inactive | inactive | Non-toxic | Non-toxic | inactive | inactive | Stability [3]: Stable; Stability [4]: Stable; Stability [5]: Stable; Stability [6]: Stable; Stability (CCRF-CEM [12]): Stable
BP(=O)(O)CC[C@H]1O[C@@H](n2cc(C)c(=O)[nH]c2=O)C[C@@H]1N=[N+]=[N-] | inactive | inactive | inactive | inactive | Non-toxic | inactive | inactive | inactive | inactive | inactive | Non-toxic | inactive | Non-toxic | Non-toxic | inactive | inactive | Non-toxic | Non-toxic | inactive | inactive | Stability [3]: Stable; Stability [4]: Stable; Stability [5]: Stable; half-life [15]: > 48 h; half-life [16]: 3.1 h
Cc1cn([C@H]2C=C[C@@H](CC[PH](=O)O)O2)c(=O)[nH]c1=O | inactive | inactive | inactive | inactive | Non-toxic | inactive | inactive | inactive | inactive | inactive | Non-toxic | inactive | Non-toxic | Non-toxic | inactive | inactive | Non-toxic | Non-toxic | inactive | inactive | half-life [17]: > 48 h; half-life [15]: 2 h; half-life [16]: 11 h; half-life [18]: 28 h; half-life [19]: > 48 h
BP(=O)(O)CC[C@@H]1C=C[C@H](n2cc(C)c(=O)[nH]c2=O)O1 | inactive | inactive | inactive | inactive | Non-toxic | inactive | inactive | inactive | inactive | inactive | Non-toxic | inactive | Non-toxic | Non-toxic | inactive | inactive | Non-toxic | Non-toxic | inactive | inactive | half-life [17]: > 48 h; half-life [15]: 3 h; half-life [16]: 1.6 h; half-life [18]: 16 h; half-life [19]: 22 h
